# A selection: hits, their analogues and other compounds. The true share with any hit is near 3%.
# MITF act = increases MITF-driven TRPM1 promoter luciferase signal; AID 588334; 0.75% of 300,000 active; activation, % at 12.5 µM; SK-MEL-5 TRPM1-promoter luciferase, 24 h; % of positive control, neutral wells = 0;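 active = mean activation of at least 80% with every replicate also reaching 80%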;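 also: 0% = neutral control wells and 100% = parthenolide positive control wells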
# esBAF inh = SWI/SNF esBAF complex inhibition | mouse ES cells, Bmi1-luciferase knock-in reporter, 24 h; 100% = twice the neutral-well signal | 2% of 350,000 active | reporter increase, % at 12.5 µM; in the data active = activation above about 40%;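 also: 0% = median of the plate's neutral control wells and 100% = double that signal; a rise in the Bmi1 reporter signal indicates esBAF inhibition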
# XiGFP reactiv = reactivates the inactive X chromosome in mouse fibroblasts; XiGFP mouse fibroblasts, % GFP-positive cells imaging, 3 d; cells co-treated with 5-aza-dC sensitizer; scaled so ellipticine positive control = 100%; activation, % at 7.58 µM; 0.055% of 360,000 active; AID 743238;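 active = mean normalized replicate activation at least 10% and every replicate at or above 10%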;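 also: 0% = median of on-plate neutral control wells and 100% = ellipticine 6 µM median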
#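 Material: XiGFP fibroblasts, SV40-immortalized; Buffer or medium: DMEM containing 5-aza-dC; Compound dosing: single point; Times: 3 days compound exposure.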
# NSD2 inh = blocks human histone methyltransferase NSD2 | NSD2 peptide methylation, AlphaScreen, 120 min | inhibition, % at 12.5 µM | 0.54% of 310,000 active | O96028 | AID 743445; in the data active = inhibition above about 50%
# Casp6 inh = caspase-6 (human) enzyme inhibition; P55212; inhibition, % at 12.5 µM; 0.53% of 350,000 active; AID 686996; purified caspase-6, Z-VEID-R110 cleavage fluorescence;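 active = mean inhibition across replicates at least about 35%, with every replicate also reaching that limit, limit read from the data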;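 also: 0% = median of neutral control wells and 100% = no fluorescence left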
# Target sequence (P55212 24-179 limits assumed): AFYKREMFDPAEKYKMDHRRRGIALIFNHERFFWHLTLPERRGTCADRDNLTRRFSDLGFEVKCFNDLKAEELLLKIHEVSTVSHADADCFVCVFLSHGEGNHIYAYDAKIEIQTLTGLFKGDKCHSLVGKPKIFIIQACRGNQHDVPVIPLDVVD
# Target sequence (P55212 194-293 limits assumed): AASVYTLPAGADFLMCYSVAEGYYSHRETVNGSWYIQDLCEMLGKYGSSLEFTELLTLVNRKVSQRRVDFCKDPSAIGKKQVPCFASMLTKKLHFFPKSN
# Wnt act = activates Wnt/beta-catenin signaling in a reporter cell assay | activator, plate reader | activation, % at 9.35 µM | 1.2% of 300,000 active; in the data active = activation above about 30%, passing the limit was not always enough;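 also: 0% = neutral control wells and 100% = positive control wells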
# An asterisk follows results filed as active; ? = inconclusive; . = no result shown.
SMILES,MITF act,esBAF inh,XiGFP reactiv,NSD2 inh,Casp6 inh,Wnt act
CCOC(=O)c1c(C)oc2c1C(=O)c1ccccc1C2=O,-95,49*,0,6,8,1
O=c1cc(-c2ccccc2)[nH]c2cc(Cl)ccc12,-9,-6,0,.,-1,-13
CO/N=C/C(C#N)=C/c1ccc(OC)cc1,46,88*,0,-1,0,9
CCOC(=O)c1cnc(SCC(=O)c2ccc(Cl)cc2)nc1N,.,5,.,-1,.,1
O=C(O)C1CC(c2ccccc2)=Nc2ccccc2S1 (centres undefined),51,52*,0,4,1,-2
Cc1ccc(S(=O)(=O)N(C)C[C@@H]2Oc3ccc(NS(C)(=O)=O)cc3CC(=O)N([C@@H](C)CO)C[C@@H]2C)cc1,.,3,0,.,2,.
Cc1cc(C(=O)c2ccccc2)cc(C)c1O,13,.,0,-1,2,-6
Cc1ccccc1S(=O)(=O)N[C@@H]1CC[C@@H](CCn2cc(-c3ccccc3)nn2)O[C@@H]1CO,.,9,0,.,0,.
Cc1ccc(/C=N/N=C/c2ccc(C)cc2)cc1,-1,57*,0,-2,-2,4
CC(C)(C)N(Cc1ccccc1)C(=O)CN1C(=O)c2ccccc2C1=O,24,46*,0,-2,-2,13
Cc1ccc(Nc2ncnc3sccc23)c(C)c1,38,24,0,-2,99*,7
CCc1ccccc1NC(=O)c1cnc2scc(C)n2c1=O,.,56*,0,.,-2,1
Clc1ccc(Cn2c(/C=C/c3ccco3)nc3ccccc32)cc1,45,.,0,-1,.,34*
COCC(=O)Nc1ccc2c(c1)C(=O)N(C)[C@H]1CC[C@H](CC(=O)NCC3CC3)O[C@H]1CO2,.,3,0,.,0,.
Cc1cc2cc(OCc3ccccc3)ccc2n1C,.,23,0,-1,0,22
Brc1ccc(-c2csc(-c3c[nH]c4ccccc34)n2)cc1,20,67*,.,-1,.,-2
COc1ccccc1N1CCN(C(=O)CCC(=O)N2CCN(c3ccccc3OC)CC2)CC1,-11,-4,0,1,5,-2
Cc1ccc(C)c(/C=C(\C(=O)O)c2ccc(S(=O)(=O)N3CCCCC3)s2)c1,-8,.,0,-1,37*,-1
O=C(C[C@H]1C=C[C@H](NC(=O)C2CCC2)[C@H](CO)O1)NCc1ccncc1,.,-4,0,.,-1,.
O=C(NC(=S)Nc1cccnc1Cl)c1ccc(Cl)cc1,34,?,0,.,1,36*
Cc1nn(Cc2ccccc2)c(Cl)c1C(=O)NCCc1ccccc1,60,.,0,-4,1,47*
O=C(Nc1ccc(F)cc1)N[C@@H]1C=C[C@H](CC(=O)N2CCCCC2)O[C@@H]1CO,.,1,-1,.,-5,.
Cc1ccc(NC(=O)n2ncc3c(C)cccc32)cc1F,18,.,0,2,-1,18
Clc1ncccc1-c1nnn(-c2ccccc2)n1,99*,4,0,.,0,34*
Cc1cc(/C=C(\C#N)C(=O)NCc2ccco2)c(C)[nH]1,5,17,.,-1,.,.
SMILES,MITF act,esBAF inh,XiGFP reactiv,NSD2 inh,Casp6 inh,Wnt act
C[C@@H]1CN([C@H](C)CO)C(=O)c2cc(NC(=O)Nc3ccc4c(c3)OCO4)ccc2O[C@H]1CN(C)C(=O)Nc1ccc(F)cc1,.,5,-1,.,.,.
O=S(=O)(Nc1cccc(-c2ccc(N3CCCCCC3)nn2)c1)c1cccc(F)c1,98*,66*,0,2,6,29
C[C@@H]1CN([C@H](C)CO)C(=O)c2cc(C3=CCCC3)cnc2O[C@@H]1CN(C)Cc1ccccn1,.,-3,0,.,-5,.
COc1ccc(CN(C)C[C@H]2OCCCC[C@H](C)Oc3ccc(NS(=O)(=O)c4cccs4)cc3C(=O)N([C@H](C)CO)C[C@H]2C)cc1,.,1,0,.,-2,.
Cc1csc2nc(CSc3ccc(Cl)cc3)cn12,92*,.,.,-2,.,.
O=C(NC(=S)NC1CCCCC1)c1ccccc1,53,45*,0,1,0,17
c1csc(-c2nc(CN3CCSCC3)cs2)c1,-9,-49,0,2,-1,43*

# Source: PubChem BioAssay
